Measured values from paper PMC9810488 (Translational and Clinical Pharmacology, 2022).
Like-named read-outs stand apart in the source and are kept apart here.

Legend:
[1] = format: in vivo, human; details: sitagliptin 100 mg single oral dose, plasma
How it was run: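 Healthy Korean adults (≥19 years, BMI 18.0–30.0 kg/m2) took a single 100 mg oral tablet with 150 mL water in randomized periods, washout ≥7 days. Heparinized blood was drawn predose and 15 min–48 h postdose, centrifuged 3,000 rpm, 10 min, 4°C, and plasma stored at −70°C. Assay was LC-MS/MS, positive-ion ESI. Noncompartmental: Cmax observed, AUCinf by linear-up log-down trapezoidal rule. ABCB1 genotyped by TaqMan allelic discrimination.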

[2] = cited from earlier work
[3] = cited from earlier work; remark: listed apart in the source

Sitagliptin AUCinf ([1]; ABCB1 C1236T CC+CT (n=72))	Sitagliptin Cmax ([1]; ABCB1 C1236T CT+TT (n=81)) [µg/mL]	Sitagliptin AUCinf ([1]; ABCB1 C3435T CC (n=49))	Sitagliptin AUCinf ([1]; ABCB1 C3435T CC+CT (n=91))	Sitagliptin Cmax ([1]; ABCB1 C3435T CT (n=42)) [µg/mL]	Sitagliptin Cmax ([1]; ABCB1 C3435T CT+TT (n=51)) [µg/mL]	Sitagliptin AUCinf ([1]; ABCB1 C3435T TT (n=9))	Sitagliptin AUCinf ([1]; ABCB1 G2677T/A AA (n=2))	Sitagliptin AUCinf ([1]; ABCB1 G2677T/A AT+GA (n=37))	Sitagliptin Cmax ([1]; ABCB1 G2677T/A AT+GA (n=37)) [µg/mL]	Sitagliptin AUCinf ([1]; ABCB1 G2677T/A AT+GT (n=44))	Sitagliptin Cmax ([1]; ABCB1 G2677T/A AT+GT (n=44)) [µg/mL]	Sitagliptin AUCinf ([1]; ABCB1 G2677T/A GA (n=20))	Sitagliptin AUCinf ([1]; ABCB1 G2677T/A GA+GT (n=47))	Sitagliptin AUCinf ([1]; ABCB1 G2677T/A TT (n=9))	Structure (SMILES)	drug eliminated as unchanged compound in the urine [2]	digoxin concentrations higher in 3435TT homozygous subjects than in CC and CT subjects ([3]; 34 Caucasian subjects) [%]	lower AUC for digoxin in 3435 TT genotype than in CC and CT genotypes ([3]; Japanese study, 114 subjects) [%]	relationship between C3435T SNP and digoxin concentrations ([3]; single digoxin dose)
3,504.78 ± 655.77 ng*h/mL	0.45601 ± 0.12374	3,530.20 ± 669.78 ng*h/mL	3,484.02 ± 630.25 ng*h/mL	0.45426 ± 0.13679	0.45753 ± 0.13073	3,528.50 ± 564.05 ng*h/mL	3,481.41 ng*h/mL	3,501.79 ± 714.08 ng*h/mL	0.4579 ± 0.09821	3,475.54 ± 576.82 ng*h/mL	0.45731 ± 0.14279	3,679.91 ± 852.18 ng*h/mL	3,628.80 ± 723.63 ng*h/mL	3,477.17 ± 596.14 ng*h/mL	N[C@@H](CC(=O)N1CCn2c(nnc2C(F)(F)F)C1)Cc1cc(F)c(F)cc1F [Sitagliptin]	over 80%	–	–	–
–	–	–	–	–	–	–	–	–	–	–	–	–	–	–	C[C@H]1O[C@@H](O[C@H]2[C@@H](O)C[C@H](O[C@H]3[C@@H](O)C[C@H](O[C@H]4CC[C@@]5(C)[C@H](CC[C@@H]6[C@@H]5C[C@@H](O)[C@]5(C)[C@@H](C7=CC(=O)OC7)CC[C@]65O)C4)O[C@@H]3C)O[C@@H]2C)C[C@H](O)[C@@H]1O [digoxin]	–	20	20	no relationship
